Columns and labels:
Type in all cases: functional
Settings in all cases: route oral
[1] = tested on: Rattus norvegicus; test: Inhibition of Zymosan-induced rat's paw edema(ZPE) after peroral administration of 100 mg/kg dose.
In short: (§1)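 Male Wistar rats (about 150 g) were dosed orally with compound suspended in 5% arabic gum, 1 h before a subplantar hind-paw injection of 0.1 mL saline. The irritant was 1% zymosan for 33 or 1% λ-carrageenin for 34. Paw volume was measured by plethysmograph before dosing and at 4 h (zymosan) or 3 h (carrageenin). Swelling is relative to initial volume, as mean ± SEM. % inhibition is versus the control group's mean swelling.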

[2] = tested on: Rattus norvegicus; test: Compound was tested for the inhibition of rat reversed passive Arthus pleurisy after peroral administration of 100 mg/kg dose at 0.71 mL of exudate volume with 0.84 mL of control (injected intrapleurally)
In short: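 Male Wistar rats (about 250 g) were given compound orally before the antiserum. Under ether anesthesia, 0.2 mL rabbit anti-egg albumin antiserum was injected intrapleurally. After 30 min, egg albumin (15 mg/100 g body weight in 0.1 mL saline) was given iv. Rats were killed 4.5 h later and the thoracic cavity was rinsed with 5 mL saline. Exudate volume and infiltrated cell number were measured, with inhibition % versus controls as mean ± SEM.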

[3] = tested on: Rattus norvegicus; test: Compound was tested for the inhibition of rat reversed passive Arthus pleurisy after peroral administration of 100 mg/kg dose at 4.4*10e6 no of cells with 5.72*10e6 cells of control
In short: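 Male Wistar rats (about 250 g) under ether received 0.2 mL rabbit anti-egg-albumin antiserum intrapleurally. Thirty min later they got 15 mg EA/100 g body weight in 0.1 mL saline iv. Compounds were given orally beforehand. Rats were killed 4.5 h after induction and the thoracic cavity rinsed with 5 mL saline. Exudate volume and infiltrated cell count were read as mean ± SE. % inhibition is versus control.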

[4] = tested on: Rattus norvegicus; test: Antiinflammatory activity on Carrageenan rat's paw edema(CPE) after peroral administration of 100 mg/kg dose with control swelling of 64.2%
[5] = tested on: Rattus norvegicus; test: Antiinflammatory activity on Zymosan-induced rat's paw edema(ZPE) after peroral administration of 100 mg/kg dose with control swelling of 71.7%
In short: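 Male Wistar rats weighing about 150 g were dosed orally with compound suspended in 5% arabic gum. 1 h later, 1% zymosan in 0.1 mL saline was injected subplantarly into the hind paw. Paw volume was measured by plethysmograph before dosing and 4 h after zymosan, with edema as the volume difference. Inhibition % was derived from mean swelling versus the control group.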

[6] = tested on: Rattus norvegicus; test: Inhibition of carrageenan-induced rat's paw edema (CPE) after peroral administration of 100 mg/kg dose.; in short: as §1

## COc1ccccc1NC(=O)c1c(O)c2cccnc2n(-c2ccccc2)c1=O
[1]
  inhibition in vivo at 100 mg/kg: 8.1%
[2]
  inhibition in vivo at 100 mg/kg: 16.7%
[3]
  inhibition in vivo at 100 mg/kg: 26.8%
[4]
  Swelling: 70.7%
[5]
  Swelling: 65.9%
[6]
  inhibition in vivo at 100 mg/kg: -10.1%

Reference: ChEMBL document CHEMBL1126267, “A novel synthesis and potent antiinflammatory activity of 4-hydroxy-2(1H)-oxo-1-phenyl-1,8-naphthyridine-3-carboxamides” (1992)
